Legend:
Rattus norvegicus [1] = assay: Percentage analgesia by rat hot plate test after oral administration at 300 mg/kg.; format: functional
Outline: (§1)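 Rats fasted 18 h, prescreened on a 55 ± 0.5 °C hot plate (latency <12 s, else lowest <30 s) to set the 0 h value. Groups of 8 dosed orally in sesame oil (1 mL/200 g); latency read at 1.5, 3, 5 h (24 h if persisting). %analgesia = [(LT(t) − LT(0))/(60 − LT(0))]×100, taken at the time of maximal latency.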

Mus musculus [2] = assay: Latency time measured by mouse hot plate test after subcutaneous administration at 200 mg/kg; format: functional; set-up: unit: s
Outline: (§2)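 Male CF-1 mice, 8 per group, given test agent sc in 0.2 mL ethanol/Tween-80/saline (10/10/80); dose 0.68 mmol (200 mg/kg for capsaicin). Placed on copper surface held at 55 ± 0.5 °C. Paw-response latency (s) reported as group mean ± SD; pretest latency ~5 s.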

Mus musculus [3] = species on record: Mus musculus; assay: Ratio of the number of responders to the number of animals tested; 0/8; format: functional
Mus musculus [4] = species on record: Mus musculus; assay: Ratio of the number of responders to the number of animals tested; 7/8; format: functional
[5] = Acute toxicity after intraperitoneal dose at 400 mg/kg in mice; format: organism-based; set-up: dose 400 mg/kg, route intraperitoneal; settings: mouse, in vivo, ip, read-out: Lethality
Outline: (§3)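 Single intraperitoneal dose at the listed mg/kg; acute toxicity scored as % lethality = number of deaths / number of animals dosed, 7–10 animals per group.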

Mus musculus [6] = assay: Percentage inhibition in mouse by using Croton oil-inflamed mouse ear test (topical dosing).; format: functional; set-up: concentration or dose not given beside the values
Outline: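 Male Cox ICR mice (25–35 g), 10 per group. Left ear given 25 μL of 1% compound in ethanol, repeated ~17 h later; 1 h after that, both ears given 25 μL 2% croton oil. After 4 h, 5 mm ear punches weighed. % inhibition = [(C − T1)/C]×100, using left-minus-right weight differences versus vehicle controls.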

[7] = (§4) Acute toxicity after intraperitoneal dose at 200 mg/kg in mice; format: organism-based; set-up: dose 200 mg/kg, route intraperitoneal; settings: mouse, in vivo, ip, read-out: Lethality; outline: as §3
Mus musculus [8] = species on record: Mus musculus; assay: Ratio of the number of responders to the number of animals tested; 8/8; format: functional
Mus musculus [9] = assay: Latency time measured by mouse hot plate test after subcutaneous administration at 200 mg/kg in experiment 3; format: functional; outline: as §2
Mus musculus [10] = assay: Latency time measured by mouse hot plate test after subcutaneous administration at 200 mg/kg in experiment 1; format: functional; outline: as §2
Rattus norvegicus [11] = assay: Percentage analgesia by using rat hot plate test after oral administration at 300 mg/kg; format: functional; outline: as §1
[12] = Acute toxicity after intraperitoneal dose at 4 mg/kg in mice; format: organism-based; set-up: dose 4 mg/kg, route intraperitoneal; settings: mouse, in vivo, ip, read-out: Lethality; outline: as §3
Mus musculus [13] = assay: Latency time measured by mouse hot plate test after subcutaneous at 200 mg/kg in experiment 2; format: functional; outline: as §2
Mus musculus [14] = species on record: Mus musculus; assay: Ratio of the number of responders to the number of animals tested; 5/5; format: functional
[15] = Acute toxicity after intraperitoneal dose at 50 mg/kg in mice; format: organism-based; set-up: dose 50 mg/kg, route intraperitoneal; settings: mouse, in vivo, ip, read-out: Lethality; outline: as §3
Mus musculus [16] = species on record: Mus musculus; assay: Ratio of the number of responders to the number of animals tested; 6/8; format: functional
[17] = Acute toxicity after intraperitoneal dose at 15 mg/kg in mice; format: organism-based; set-up: dose 15 mg/kg, route intraperitoneal; settings: mouse, in vivo, ip, read-out: Lethality; outline: as §3
Mus musculus [18] = species on record: Mus musculus; assay: Ratio of the number of responders to the number of animals tested; 2/8; format: functional
Mus musculus [19] = species on record: Mus musculus; assay: Ratio of the number of responders to the number of animals tested; 5/8; format: functional
[20] = Acute toxicity after intraperitoneal dose at 100 mg/kg in mice; format: organism-based; set-up: dose 100 mg/kg, route intraperitoneal; settings: mouse, in vivo, ip, read-out: Lethality; outline: as §3
Mus musculus [21] = species on record: Mus musculus; assay: Ratio of the number of responders to the number of animals tested; 4/8; format: functional
Mus musculus [22] = species on record: Mus musculus; assay: Ratio of the number of responders to the number of animals tested; 6/6; format: functional
[23] = Acute toxicity after intraperitoneal dose at 8 mg/kg in mice; format: organism-based; set-up: dose 8 mg/kg, route intraperitoneal; settings: mouse, in vivo, ip, read-out: Lethality; outline: as §3
Mus musculus [24] = assay: as §4; format: functional; outline: as §3
[25] = Acute toxicity after intraperitoneal dose at 50 mg/kg; format: organism-based; set-up: dose 50 mg/kg, route intraperitoneal; settings: mouse, in vivo, ip, read-out: Lethality; outline: as §3

SMILES | Analgesia (Rattus norvegicus [1]) [%] | Latency (Mus musculus [2]) | Inhibition (Mus musculus [6]) [%] | also measured
CCCCCC/C=C\CCCCCCCCNC(=O)Cc1ccc(O)c(OC)c1 | 88 | – | – | –
CCCCCCCCCCCCCC/C=C\CC(=O)NCc1ccc(O)c(OC)c1 | – | 7.5 | – | Response (Mus musculus [3]): 0
CCCCCCC/C=C\CCCCCCCCC(=O)NCc1ccc(O)c(OC)c1 | 69 | >38.5 | 81.7 | Response (Mus musculus [4]): 7; mortality [5]: 30%
CCCCCCNC(=O)Cc1ccc(O)c(OC)c1 | – | 40.7 | -5.8 | –
CCCCC/C=C\CCCCCCCCCCC(=O)NCc1ccc(O)c(OC)c1 | – | >39.9 | 60 | mortality [7]: 30%; Response (Mus musculus [8]): 8
CCCCCCCCNC(=O)Cc1ccc(O)c(OC)c1 | – | – | 89.1 | Latency (Mus musculus [9]): 32.3; Latency (Mus musculus [10]): 58.7; Analgesia (Rattus norvegicus [11]): 7%; mortality [12]: 50%; Latency (Mus musculus [13]): >60
CCCCCCCCCC(=O)NCc1ccc(O)c(OC)c1 | – | >43 | 71.4 | Response (Mus musculus [14]): 5; mortality [15]: 80%
CCCCCCCC/C=C\CCCCCCCCNC(=O)Cc1ccc(O)c(OC)c1 | 74 | 27.9 | 95.5 | Response (Mus musculus [4]): 7; mortality [7]: 50%
CCCCCCC(=O)NCc1ccc(O)c(OC)c1 | – | 29.8 | 33.7 | Response (Mus musculus [16]): 6; mortality [15]: 85%
CCCCCCCNC(=O)Cc1ccc(O)c(OC)c1 | – | 41.1 | 69.4 | mortality [17]: 100%
CCCCCCCC/C=C/CCCCCCCCNC(=O)Cc1ccc(O)c(OC)c1 | 95 | – | – | –
CCCCCCCCCC/C=C/CCCCCC(=O)NCc1ccc(O)c(OC)c1 | 27 | 11.5 | 26.7 | Response (Mus musculus [18]): 2; mortality [7]: 60%
COc1cc(CNC(=O)CCCc2ccccc2)ccc1O | – | 5.6 | 40.9 | mortality [15]: 75%
C=CCCCCCCCCNC(=O)Cc1ccc(O)c(OC)c1 | 29 | 32.4 | 98.9 | Response (Mus musculus [19]): 5; mortality [20]: 90%
CCCCC(=O)NCc1ccc(O)c(OC)c1 | – | 9.6 | 24.2 | Response (Mus musculus [18]): 2; mortality [20]: 60%
COc1cc(CNC(=O)CCCCc2ccccc2)ccc1O | – | 12.2 | 56.4 | mortality [15]: 90%
CCCCCC(=O)NCc1ccc(O)c(OC)c1 | – | 16.8 | 33.6 | mortality [15]: 60%; Response (Mus musculus [21]): 4
COc1cc(CNC(=O)CCCCCc2ccccc2)ccc1O | – | 6.2 | 57.6 | mortality [15]: 70%
CCCCCCCC/C=C\CCCCCCCCCCCCCC(=O)NCc1ccc(O)c(OC)c1 | – | 6.1 | 48 | Response (Mus musculus [3]): 0
C=C(CCCCCCCCC)CCCCCCCC(=O)NCc1ccc(O)c(OC)c1 | 67 | >22.8 | 96.2 | Response (Mus musculus [18]): 2; mortality [7]: 60%
CCCCCCCC(=O)NCc1ccc(O)c(OC)c1 | – | >51.3 | 45.8 | Response (Mus musculus [22]): 6; mortality [15]: 90%
CCCCCCCC#CCCCCCCCCC(=O)NCc1ccc(O)c(OC)c1 | 15 | >18.6 | 50.3 | Response (Mus musculus [18]): 2; mortality [7]: 70%
CCCCCCCCC(=O)NCc1ccc(O)c(OC)c1 [NONIVAMIDE] | 17 | >31.2 | 72.3 | mortality [23]: 50%; Response (Mus musculus [8]): 8
CCCCCCCC[C@H]1O[C@@H]1CCCCCCCC(=O)NCc1ccc(O)c(OC)c1 | – | 10.7 | 26 | Lethality (Mus musculus [24]): 60%
CCCCCCCCCCCC(=O)NCc1ccc(O)c(OC)c1 | – | 9.9 | 48.1 | mortality [17]: 25%; mortality [25]: 100%; Response (Mus musculus [3]): 0

Reference: ChEMBL document CHEMBL1127051, “Vanilloids. 1. Analogs of capsaicin with antinociceptive and antiinflammatory activity” (J Med Chem, 1993)
